Reference: ChEMBL document CHEMBL1649412, “Discovery and SAR of 5-(3-chlorophenylamino)benzo[c][2,6]naphthyridine-8-carboxylic acid (CX-4945), the first clinical stage inhibitor of protein kinase CK2 for the treatment of cancer” (J Med Chem, 2011)
One block for each compound: values may come before it.

Columns and labels:
Casein kinase II = Casein kinase II (Homo sapiens, UniProt P19784+P67870+P68400); assay: Inhibition of human recombinant CK2 assessed as inhibition of [gamma33P]ATP incorporation into substrate by […]; type: protein-complex assay
Sequence of Casein kinase II (P67870 whole entry): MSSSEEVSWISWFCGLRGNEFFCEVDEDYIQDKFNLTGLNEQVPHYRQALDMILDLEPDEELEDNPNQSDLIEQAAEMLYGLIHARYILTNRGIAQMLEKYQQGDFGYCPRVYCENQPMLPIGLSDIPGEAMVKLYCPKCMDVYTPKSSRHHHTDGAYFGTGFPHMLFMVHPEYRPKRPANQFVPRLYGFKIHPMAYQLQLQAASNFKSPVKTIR
Sequence of Casein kinase II (P68400 whole entry): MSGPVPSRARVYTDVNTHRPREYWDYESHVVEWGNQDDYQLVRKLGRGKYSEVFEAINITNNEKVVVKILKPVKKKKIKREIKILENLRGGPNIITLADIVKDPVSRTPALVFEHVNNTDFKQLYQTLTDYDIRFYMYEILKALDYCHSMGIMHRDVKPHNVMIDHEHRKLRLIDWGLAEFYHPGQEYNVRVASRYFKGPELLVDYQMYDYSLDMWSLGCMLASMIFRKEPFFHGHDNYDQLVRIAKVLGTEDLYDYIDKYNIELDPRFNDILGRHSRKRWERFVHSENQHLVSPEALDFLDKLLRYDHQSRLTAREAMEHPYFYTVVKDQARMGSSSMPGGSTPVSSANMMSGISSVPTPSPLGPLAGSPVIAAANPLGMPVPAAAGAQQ
Sequence of Casein kinase II (P19784 whole entry): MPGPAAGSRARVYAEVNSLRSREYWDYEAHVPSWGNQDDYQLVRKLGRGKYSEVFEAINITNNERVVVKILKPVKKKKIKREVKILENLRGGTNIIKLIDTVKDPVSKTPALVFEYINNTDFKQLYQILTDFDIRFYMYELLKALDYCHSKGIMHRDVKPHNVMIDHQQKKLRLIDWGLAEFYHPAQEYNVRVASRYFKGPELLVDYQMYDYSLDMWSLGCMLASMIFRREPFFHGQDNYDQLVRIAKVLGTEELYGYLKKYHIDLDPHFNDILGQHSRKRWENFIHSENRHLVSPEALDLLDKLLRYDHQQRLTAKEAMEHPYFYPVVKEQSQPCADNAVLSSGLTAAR

[1] = Antiproliferative activity against human H1299 cells after 4 days by alamar blue assay; type: functional, cell-based; conditions: NCI-H1299, 96 h
cells = conditions: Homo sapiens, Hs-578T, 96 h
HCT-116 = assay: cells; conditions: Homo sapiens, HCT-116, 96 h
PC-3 [2] = assay: cells; conditions: Homo sapiens, PC-3, 96 h
K562 = assay: Antiproliferative activity against human K562 cells after 4 days by alamar blue assay; type: functional, cell-based; conditions: K562, 96 h
MIA PaCa-2 = assay: cells; conditions: Homo sapiens, MIA PaCa-2, 96 h
Jurkat = assay: cells; conditions: Homo sapiens, 96 h
A549 = assay: Antiproliferative activity against human A549 cells after 4 days by alamar blue assay; type: functional, cell-based; conditions: A549, 96 h
MCF7 = assay: Antiproliferative activity against human MCF7 cells after 4 days by alamar blue assay; type: functional, cell-based; conditions: MCF7, 96 h
LNCaP = assay: Antiproliferative activity against human LNCAP cells after 4 days by alamar blue assay; type: functional, cell-based; conditions: 96 h
[3] = biological target: Poly [ADP-ribose] polymerase 1 (Homo sapiens, UniProt P09874); conditions: 1 uM
Sequence of Poly [ADP-ribose] polymerase 1 (P09874 whole entry): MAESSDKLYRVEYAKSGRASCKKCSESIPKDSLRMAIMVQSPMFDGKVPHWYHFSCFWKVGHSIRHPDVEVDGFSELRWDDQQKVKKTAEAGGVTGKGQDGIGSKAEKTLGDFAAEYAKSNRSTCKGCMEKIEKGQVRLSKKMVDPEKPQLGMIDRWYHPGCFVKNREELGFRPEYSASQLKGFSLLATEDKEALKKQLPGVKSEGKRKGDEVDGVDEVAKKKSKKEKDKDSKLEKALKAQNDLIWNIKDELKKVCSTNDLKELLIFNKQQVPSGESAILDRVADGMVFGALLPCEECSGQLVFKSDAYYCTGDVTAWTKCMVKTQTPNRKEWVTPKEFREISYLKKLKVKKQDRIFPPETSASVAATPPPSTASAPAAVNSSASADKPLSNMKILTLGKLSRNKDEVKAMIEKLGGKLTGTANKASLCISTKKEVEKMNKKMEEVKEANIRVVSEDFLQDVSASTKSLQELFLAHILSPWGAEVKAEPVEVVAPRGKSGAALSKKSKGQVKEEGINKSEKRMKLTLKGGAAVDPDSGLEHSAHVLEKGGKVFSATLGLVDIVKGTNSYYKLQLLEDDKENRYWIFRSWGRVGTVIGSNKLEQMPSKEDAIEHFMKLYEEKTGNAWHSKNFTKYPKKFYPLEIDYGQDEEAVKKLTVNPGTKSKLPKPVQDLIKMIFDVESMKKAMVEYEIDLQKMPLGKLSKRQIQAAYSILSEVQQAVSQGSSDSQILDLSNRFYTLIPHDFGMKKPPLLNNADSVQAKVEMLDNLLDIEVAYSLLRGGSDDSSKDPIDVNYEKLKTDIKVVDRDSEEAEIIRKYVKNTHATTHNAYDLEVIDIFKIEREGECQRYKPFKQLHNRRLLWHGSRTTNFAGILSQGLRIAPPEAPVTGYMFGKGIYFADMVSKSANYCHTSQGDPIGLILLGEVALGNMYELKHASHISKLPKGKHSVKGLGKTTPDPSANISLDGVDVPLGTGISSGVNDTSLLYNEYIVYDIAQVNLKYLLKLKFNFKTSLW

[4] = Elimination half life in Beagle dog at 1.9 mg/kg, iv and 8.2 mg/kg, po by LC-MS/MS analysis; type: ADME, organism-based, Canis lupus familiaris; conditions: in vivo
In short: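 Overnight-fasted beagle dogs, 3 per route, single iv or oral dose. The iv dose was 25n sodium salt in 25 mM sodium phosphate buffer; the oral dose was sodium salt in filled capsules. Blood was drawn at 0.08–24 h (iv) or 0.25–24 h (po). Plasma was stored at −80 °C, measured by LC-MS/MS, and analysed noncompartmentally.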

Cytochrome P450 2C19 = Cytochrome P450 2C19 (Homo sapiens, UniProt P33261); assay: Inhibition of CYP2C19; type: ADME
Sequence of Cytochrome P450 2C19 (P33261 whole entry): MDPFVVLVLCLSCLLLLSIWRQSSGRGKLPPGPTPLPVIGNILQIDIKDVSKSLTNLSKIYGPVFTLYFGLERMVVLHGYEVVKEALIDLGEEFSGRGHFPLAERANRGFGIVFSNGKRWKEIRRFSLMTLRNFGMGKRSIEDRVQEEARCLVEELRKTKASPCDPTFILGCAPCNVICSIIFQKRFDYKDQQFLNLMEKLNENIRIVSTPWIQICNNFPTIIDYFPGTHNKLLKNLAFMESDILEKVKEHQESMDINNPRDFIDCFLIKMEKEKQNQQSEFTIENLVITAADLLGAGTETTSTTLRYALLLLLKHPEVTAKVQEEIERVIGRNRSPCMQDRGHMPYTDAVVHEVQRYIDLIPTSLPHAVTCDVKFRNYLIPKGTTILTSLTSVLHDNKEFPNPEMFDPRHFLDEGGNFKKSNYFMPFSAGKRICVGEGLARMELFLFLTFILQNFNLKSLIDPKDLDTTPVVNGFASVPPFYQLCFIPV

[5] = biological target: Voltage-gated inwardly rectifying potassium channel KCNH2 (Homo sapiens, UniProt Q12809); assay: Inhibition of human ERG at 0.1 to 10 uM by patch clamp technique
Sequence of Voltage-gated inwardly rectifying potassium channel KCNH2 (Q12809 whole entry): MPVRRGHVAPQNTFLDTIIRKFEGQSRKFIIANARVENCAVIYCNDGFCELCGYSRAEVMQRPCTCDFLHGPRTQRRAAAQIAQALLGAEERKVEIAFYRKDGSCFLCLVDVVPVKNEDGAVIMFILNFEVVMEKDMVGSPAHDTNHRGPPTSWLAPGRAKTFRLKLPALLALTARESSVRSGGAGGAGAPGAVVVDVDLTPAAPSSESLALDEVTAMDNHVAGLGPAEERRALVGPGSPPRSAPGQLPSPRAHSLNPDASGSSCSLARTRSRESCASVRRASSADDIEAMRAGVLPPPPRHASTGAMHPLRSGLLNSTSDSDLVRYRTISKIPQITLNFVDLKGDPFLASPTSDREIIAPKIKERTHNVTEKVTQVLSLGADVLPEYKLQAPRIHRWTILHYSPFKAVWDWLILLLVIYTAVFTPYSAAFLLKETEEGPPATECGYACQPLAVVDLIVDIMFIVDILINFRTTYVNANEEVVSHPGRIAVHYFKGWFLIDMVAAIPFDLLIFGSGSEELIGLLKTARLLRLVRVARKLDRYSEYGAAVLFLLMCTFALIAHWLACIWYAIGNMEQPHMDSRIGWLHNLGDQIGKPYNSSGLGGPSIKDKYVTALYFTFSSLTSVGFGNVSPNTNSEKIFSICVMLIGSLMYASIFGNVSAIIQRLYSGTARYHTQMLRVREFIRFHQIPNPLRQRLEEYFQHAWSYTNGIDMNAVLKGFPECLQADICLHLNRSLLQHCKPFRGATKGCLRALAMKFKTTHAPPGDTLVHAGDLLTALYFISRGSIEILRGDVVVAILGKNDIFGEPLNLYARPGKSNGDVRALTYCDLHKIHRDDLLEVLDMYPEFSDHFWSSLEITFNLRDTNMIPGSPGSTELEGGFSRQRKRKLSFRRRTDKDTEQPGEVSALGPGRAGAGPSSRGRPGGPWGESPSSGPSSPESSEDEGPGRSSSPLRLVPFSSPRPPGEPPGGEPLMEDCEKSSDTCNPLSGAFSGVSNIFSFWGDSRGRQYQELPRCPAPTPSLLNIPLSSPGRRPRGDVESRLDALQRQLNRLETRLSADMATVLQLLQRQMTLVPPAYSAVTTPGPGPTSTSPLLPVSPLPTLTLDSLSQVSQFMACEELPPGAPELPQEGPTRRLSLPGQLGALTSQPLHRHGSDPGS

[6] = Elimination half life in Sprague-Dawley rat at 5.2 mg/kg, iv and 10.5 mg/kg, po by LC-MS/MS analysis; type: ADME, organism-based; conditions: in vivo
In short: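 Overnight-fasted SD rats, 3 per route, single iv or oral dose of sodium salt in 25 mM sodium phosphate buffer. Blood was drawn at 0.08–48 h (iv) or 0.25–48 h (po). Plasma was stored at −80 °C, measured by LC-MS/MS, and analysed noncompartmentally.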

A-375 = assay: Antiproliferative activity against human A375 cells after 4 days by alamar blue assay; type: functional, cell-based; conditions: A-375, 96 h
Cytochrome P450 1A2 = Cytochrome P450 1A2 (Homo sapiens, UniProt P05177); assay: Inhibition of CYP1A2; type: ADME
BXPC-3 = assay: Antiproliferative activity against human BxPC3 cells after 4 days by alamar blue assay; type: functional, cell-based; conditions: BXPC-3, 96 h
PC-3 [7] = assay: Antitumor activity against human PC3 cells xenografted in athymic mouse assessed as tumor growth inhibition at 75 mg/kg, po BID; type: functional; conditions: read-out: TGI
[8] = AUC in Beagle dog at 8.2 mg/kg, po by LC-MS/MS analysis; type: ADME, organism-based, Canis lupus familiaris; design: dose 8.2 mg/kg, route oral; conditions: plasma
In short: (§1)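 Single iv and po doses to overnight-fasted ICR mice, SD rats and beagle dogs; sodium salt in 25 mM sodium phosphate buffer (rodents), sodium-salt powder in capsules (dogs po). Three animals per route per species (four for one). Serial blood sampling to 24 h (mouse, dog) or 48 h (rat); plasma by LC-MS/MS; parameters by noncompartmental analysis.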

PC-3 [9] = assay: Antitumor activity against human PC3 cells xenografted in athymic mouse assessed as tumor growth inhibition at 50 mg/kg, po BID; type: functional; conditions: read-out: TGI
[10] = Elimination half life in ICR mouse at 5 mg/kg, iv and 25 mg/kg, po by LC-MS/MS analysis; type: ADME, organism-based; conditions: in vivo
[11] = Clearance in Sprague-Dawley rat at 5.2 mg/kg, iv and 10.5 mg/kg, po by LC-MS/MS analysis; type: ADME, organism-based; conditions: in vivo; in short: as §1
[12] = Clearance in ICR mouse at 5 mg/kg, iv and […] mg/kg, po by LC-MS/MS analysis; type: ADME, organism-based; conditions: in vivo
[13] = Oral bioavailability in Sprague-Dawley rat at 10.5 mg/kg, po by LC-MS/MS analysis; type: ADME, organism-based; conditions: in vivo; in short: as §1
[14] = Oral bioavailability in ICR mouse at 25 mg/kg by LC-MS/MS analysis; type: ADME, organism-based; conditions: in vivo; in short: as §1
PC-3 [15] = assay: Antitumor activity against human PC3 cells xenografted in athymic mouse assessed as tumor growth inhibition at 25 mg/kg, po BID; type: functional; conditions: read-out: TGI
Mus musculus = assay: Toxicity in athymic mouse xenografted with human PC3 assessed as change in body weight at 25 to 75 mg/kg, po BID; type: organism-based; design: dose 25-75 mg/kg, route oral; conditions: in vivo
In short: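 PC3 cells injected subcutaneously into right hind flank of nude mice; at 150-200 mm3 randomized, 10 per group. Sodium salt in 25 mM NaH2PO4 buffer given by oral gavage twice daily at 25, 50 and 75 mg/kg; body weights measured twice weekly versus vehicle-treated controls.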

Cytochrome P450 2D6 = Cytochrome P450 2D6 (Homo sapiens, UniProt P10635); assay: Inhibition of CYP2D6; type: ADME
[16] = AUC in ICR mouse at 25 mg/kg, po by LC-MS/MS analysis; type: ADME, organism-based; design: dose 25 mg/kg, route oral; conditions: plasma; in short: as §1
[17] = Oral bioavailability in Beagle dog at 8.2 mg/kg by LC-MS/MS analysis; type: ADME, organism-based, Canis lupus familiaris; conditions: in vivo; in short: as §1
Cytochrome P450 2C9 = Cytochrome P450 2C9 (Homo sapiens, UniProt P11712); assay: Inhibition of CYP2C9; type: ADME
Sequence of Cytochrome P450 2C9 (P11712 whole entry): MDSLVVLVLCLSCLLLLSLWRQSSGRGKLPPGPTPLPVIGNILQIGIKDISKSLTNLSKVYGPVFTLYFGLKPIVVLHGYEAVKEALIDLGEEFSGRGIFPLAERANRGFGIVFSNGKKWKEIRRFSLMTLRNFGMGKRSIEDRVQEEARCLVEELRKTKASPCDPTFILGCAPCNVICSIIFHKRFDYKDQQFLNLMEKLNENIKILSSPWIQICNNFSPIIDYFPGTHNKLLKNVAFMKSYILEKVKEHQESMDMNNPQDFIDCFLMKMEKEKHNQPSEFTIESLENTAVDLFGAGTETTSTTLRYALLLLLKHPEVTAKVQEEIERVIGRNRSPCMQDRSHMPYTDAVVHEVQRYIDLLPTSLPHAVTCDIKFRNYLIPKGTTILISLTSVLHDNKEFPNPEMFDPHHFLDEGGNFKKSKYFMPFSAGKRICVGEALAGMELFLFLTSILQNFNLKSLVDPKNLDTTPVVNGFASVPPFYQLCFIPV

Cytochrome P450 3A4 = Cytochrome P450 3A4 (Homo sapiens, UniProt P08684); assay: Inhibition of CYP3A4; type: ADME
Sequence of Cytochrome P450 3A4 (P08684 whole entry): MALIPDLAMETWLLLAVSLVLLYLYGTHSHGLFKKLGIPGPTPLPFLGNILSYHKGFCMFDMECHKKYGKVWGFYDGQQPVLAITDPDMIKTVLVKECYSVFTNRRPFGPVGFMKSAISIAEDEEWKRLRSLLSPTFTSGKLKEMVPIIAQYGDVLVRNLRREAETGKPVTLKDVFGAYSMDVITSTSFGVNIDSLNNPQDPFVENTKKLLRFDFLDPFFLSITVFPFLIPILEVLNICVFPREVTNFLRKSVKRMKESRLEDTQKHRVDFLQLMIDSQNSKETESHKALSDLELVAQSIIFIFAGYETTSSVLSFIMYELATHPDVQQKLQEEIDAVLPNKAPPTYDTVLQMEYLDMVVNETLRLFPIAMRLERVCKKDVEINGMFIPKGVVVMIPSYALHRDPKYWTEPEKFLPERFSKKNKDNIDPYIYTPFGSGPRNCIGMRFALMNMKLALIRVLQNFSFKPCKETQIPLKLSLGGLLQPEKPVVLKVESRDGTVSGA

[18] = Clearance in Beagle dog at 1.9 mg/kg, iv and […] mg/kg, po by LC-MS/MS analysis; type: ADME, organism-based, Canis lupus familiaris; conditions: in vivo
[19] = AUC in Sprague-Dawley rat at 10.5 mg/kg, po by LC-MS/MS analysis; type: ADME, organism-based; design: dose 10.5 mg/kg, route oral; conditions: plasma; in short: as §1

SMILES: COc1cccc(Nc2nc3cc(C(=O)O)ccc3c3cnccc23)c1
IC50 [1]: 10.7 µM | IC50 (cells): 12.9 µM | IC50 (HCT-116): 9.5 µM | IC50 (PC-3 [2]): 17.4 µM | IC50 (K562): 5.9 µM | IC50 (MIA PaCa-2): 8.5 µM | IC50 (Jurkat): 6.5 µM

SMILES: O=C(O)c1ccc2c(c1)nc(NCCc1ccccc1)c1ccncc12
IC50 [1]: 21 µM | IC50 (A549): 47 µM | IC50 (cells): 16.5 µM | IC50 (HCT-116): 13.2 µM | IC50 (MCF7): 14.7 µM | IC50 (PC-3 [2]): 23.6 µM | IC50 (LNCaP): 8.6 µM | IC50 (MIA PaCa-2): 5.2 µM

SMILES: O=C(O)c1ccc2c(c1)nc(NCCCO)c1ccsc12
inhibition [3]: 12%

SMILES: O=C(O)c1ccc2c(c1)nc(Nc1ccccc1)c1cccnc12
IC50 (Casein kinase II): > 0.5 µM

SMILES: O=C(O)c1ccc2c(c1)nc(Nc1cccc(Cl)c1)c1ccncc12 [SILMITASERTIB]
IC50 [1]: 2.4 µM | half-life [4]: 8.3 h | inhibition (INH) (Cytochrome P450 2C19): Not Active | inhibition (INH) [5]: < 10% | half-life [6]: 11.6 h | IC50 (A-375): 3.9 µM | inhibition (INH) (Cytochrome P450 1A2): Not Active | IC50 (BXPC-3): 4.4 µM | IC50 (A549): 3 µM | IC50 (cells): 13.1 µM | IC50 (HCT-116): 2.2 µM | inhibition in vivo at 75 mg/kg (PC-3 [7]): 86% | AUC [8]: 5650 ng·h/mL | IC50 (MCF7): 8.9 µM | inhibition in vivo at 50 mg/kg (PC-3 [9]): 40% | half-life [10]: 5 h | IC50 (PC-3 [2]): 2.1 µM | clearance [11]: 1.67 mL/min/kg | clearance [12]: 41.7 mL/min/kg | IC50 (LNCaP): 4.7 µM | IC50 (K562): 5.3 µM | bioavailability [13]: 48% | bioavailability [14]: 20% | inhibition in vivo at 25 mg/kg (PC-3 [15]): 19% | Activity (Mus musculus): Non-toxic | inhibition (INH) (Cytochrome P450 2D6): Not Active | AUC [16]: 2010 ng·h/mL | IC50 (MIA PaCa-2): 1.1 µM | bioavailability [17]: 51% | inhibition (INH) (Cytochrome P450 2C9): Not Active | inhibition (INH) (Cytochrome P450 3A4): Not Active | IC50 (Jurkat): 2.5 µM | clearance [18]: 11.7 mL/min/kg | AUC [19]: 42300 ng·h/mL

SMILES: O=C(O)c1ccc2c(c1)nc(Nc1ccccc1)c1ncccc12
IC50 (Casein kinase II): > 0.5 µM

SMILES: O=C(O)c1ccc2c(c1)nc(Nc1ccccc1)c1cnccc12
IC50 (Casein kinase II): > 0.5 µM

SMILES: O=C(O)c1ccc2c(c1)nc(Nc1cccc(Cl)c1)c1ncccc12
IC50 (Casein kinase II): > 0.5 µM

SMILES: O=C(O)c1ccc2c3sccc3c(=O)n(CCCO)c2c1
inhibition [3]: 21%

Second part, the compound after the results:

IC50 (Casein kinase II): 0.027 µM
SMILES: O=C(O)c1ccc2c(c1)nc(NC1CCCC1)c1ccncc12

IC50 (Casein kinase II): > 0.5 µM
SMILES: Clc1cccc(Nc2nc3cc(-c4nnc[nH]4)ccc3c3cnccc23)c1

IC50 (Casein kinase II): 0.019 µM
SMILES: O=C(O)c1ccc2c(c1)nc(Nc1cccc(Oc3ccccc3)c1)c1ccncc12

IC50 (Casein kinase II): 0.008 µM
SMILES: O=C(O)c1ccc2c(c1)nc(Nc1ccccc1Cl)c1ccncc12

IC50 (Casein kinase II): > 0.5 µM
SMILES: O=C(O)c1ccc2c(c1)nc(Nc1cccc(Cl)c1)c1cccnc12

IC50 (Casein kinase II): > 0.5 µM
SMILES: Cc1cc2c(cc1C(=O)O)nc(Nc1cccc(Cl)c1)c1ccncc12

IC50 (Casein kinase II): 0.006 µM
SMILES: Cc1c(C(=O)O)ccc2c1nc(Nc1cccc(Cl)c1)c1ccncc12

IC50 (Casein kinase II): 0.22 µM
SMILES: O=C(O)c1ccc2c(c1)nc(Nc1cccc(Cl)c1)c1nccnc12
